The nature of data set [1]: Time for almost complete conversion of the compound to 1 in simulated intestinal fluid by HPLC analysis.
Data set [2] relates to Liver microsome. The data set can be described thus: Drug metabolism in human liver microsomes assessed as Rp,Sp-dinucleotide-1 (O-((2R,3S,5R)-5-(6-amino-9H-purin-9-yl)-3-hydroxytetrahydrofuran-2-yl)methyl O-(2R,3R,4R,5R)-5-(2,4-dioxo-3,4-dihydropyrimidin-1(2H)-yl)-2-(hydroxymethyl)-4-methoxytetrahydrofuran-3-yl S-hydrogen phosphorothioate) metabolite formation at 10 uM incubated up to 8 hrs by LC/MS analysis. It counts as ADME. The essentials: (§1)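 Microsomes (1 mg/ml) pretreated 15 min on ice with alamethicin (10 µg/ml). Incubated with prodrug (10 µM final), NADPH 1.3 mM and UDP-GlcUA 5 mM in PBS at 37°C with shaking. Sampled at 1, 4, 6 and 8 h and quenched with acetonitrile. Supernatant lyophilised, reconstituted in water, analysed by C18 HPLC and by LC/MS.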

The nature of data set [3]: Drug metabolism in human liver S9 fraction assessed as Rp,Sp-dinucleotide-1 (O-((2R,3S,5R)-5-(6-amino-9H-purin-9-yl)-3-hydroxytetrahydrofuran-2-yl)methyl O-(2R,3R,4R,5R)-5-(2,4-dioxo-3,4-dihydropyrimidin-1(2H)-yl)-2-(hydroxymethyl)-4-methoxytetrahydrofuran-3-yl S-hydrogen phosphorothioate) metabolite formation at 10 uM by HPLC analysis. Conditions: s9, 10 µM. It counts as ADME, subcellular. A digest of the protocol:
(§2)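 Pooled human liver S9 (1 mg/ml) pretreated 15 min on ice with alamethicin (10 µg/ml). Incubated with prodrug (10 µM), NADPH 1.3 mM, UDP-GlcUA 5 mM, S-adenosylmethionine 0.1 mM, PAPS 0.1 mM and acetyl-CoA 1 mM in PBS at 37°C with shaking. Sampled at 1, 4 and 6 h, acetonitrile-quenched, then analysed by HPLC and LC/MS.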

Data set [4] has as its system Liver microsome. The data set can be described thus: Drug metabolism in human liver microsomes assessed as Rp,Sp-dinucleotide-1 (O-((2R,3S,5R)-5-(6-amino-9H-purin-9-yl)-3-hydroxytetrahydrofuran-2-yl)methyl O-(2R,3R,4R,5R)-5-(2,4-dioxo-3,4-dihydropyrimidin-1(2H)-yl)-2-(hydroxymethyl)-4-methoxytetrahydrofuran-3-yl S-hydrogen phosphorothioate) metabolite formation at 10 uM incubated up to 8 hrs by HPLC analysis. It counts as ADME. The essentials: as §1

Data set [5] can be described thus: Drug metabolism in human liver S9 fraction assessed as Rp,Sp-dinucleotide-1 (O-((2R,3S,5R)-5-(6-amino-9H-purin-9-yl)-3-hydroxytetrahydrofuran-2-yl)methyl O-(2R,3R,4R,5R)-5-(2,4-dioxo-3,4-dihydropyrimidin-1(2H)-yl)-2-(hydroxymethyl)-4-methoxytetrahydrofuran-3-yl S-hydrogen phosphorothioate) metabolite formation at 10 uM by LC/MS analysis. It counts as ADME, subcellular. The settings on record: s9, 10 µM. A digest of the protocol: as §2

A short description of data set [6]: Half life of the compound in simulated gastric fluid by HPLC analysis. It counts as ADME. The essentials:
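Stock of 2 mg/100 µl in DMSO; 10 µl added to 200 µl simulated gastric fluid (NaCl, porcine pepsin, HCl, pH 1.2) or simulated intestinal fluid (KH2PO4, NaOH, pancreatin, pH 6.8), 37°C. Aliquots at 15 min, 30 min, 1 h, 3 h were quenched with acetonitrile (SGF neutralised to pH 7.0), centrifuged, lyophilised, reconstituted in water, analysed by C18 HPLC.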

Data set [7] deals with Liver. The data set can be described thus: Drug level in human liver S9 fraction treated with Rp,Sp-dinucleotide-2 at 10 uM by HPLC analysis. It counts as ADME, subcellular. The settings on record: s9, 10 µM. The essentials:
(§3)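 Pooled human liver S9 (1 mg/ml), alamethicin-treated (10 μg/ml, 15 min on ice), with NADPH 1.3 mM, UDP-GlcUA 5 mM in 1× PBS; substrate 10 μM final. Incubated 37°C shaking; sampled 1, 4, 6 h, acetonitrile quench, centrifuged, supernatant lyophilised, reconstituted in water; HPLC (C18, 25°C, 5–50% acetonitrile in 0.1 M NH4OAc over 45 min) and LC/MS.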

Data set [8] relates to Liver microsome. The data set can be described thus: Drug level in human liver microsomes treated with Rp,Sp-dinulceotide-2 at 10 uM incubated up to 8 hrs by HPLC analysis. It counts as ADME. A digest of the protocol:
(§4)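 Liver microsomes 1 mg/ml pretreated with alamethicin 10 μg/ml on ice 15 min; NADPH 1.3 mM and UDP-GlcUA 5 mM added in 1× PBS, substrate 10 μM final. Shaking bath at 37°C; aliquots at 1, 4, 6, 8 h quenched with acetonitrile, centrifuged, supernatant lyophilised and redissolved in water; analysed by C18 HPLC (5–50% acetonitrile/0.1 M NH4OAc gradient) and LC/MS.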

Data set [9] deals with Liver. The data set can be described thus: Drug level in human liver S9 fraction treated with Rp,Sp-dinucleotide-2 at 10 uM by LC/MS analysis. It counts as ADME, subcellular. Conditions: s9, 10 µM. The essentials: as §3
Data set [10] relates to Liver microsome. Nature of the data set: Drug level in human liver microsomes treated with Rp,Sp-dinulceotide-2 at 10 uM incubated up to 8 hrs by LC/MS analysis. It counts as ADME. A digest of the protocol: as §4
Data set [11] can be described thus: Stability of the compound in simulated intestinal fluid by HPLC analysis. It counts as ADME. The settings on record: simulated gi fluid. A digest of the protocol: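 Simulated intestinal fluid: KH2PO4 6.8 g/l with NaOH, pancreatin 10 g/l, pH 6.8. DMSO stock (2 mg/100 μl), 10 μl added to 200 μl SIF, 37°C; aliquots at 15 min, 30 min, 1 h, 3 h quenched with acetonitrile, centrifuged, supernatant lyophilised, reconstituted in water, analysed by C18 HPLC.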

The source of these data is ChEMBL document CHEMBL3526154, “Metabolism, pharmacokinetics, tissue distribution, and stability studies of the prodrug analog of an anti-hepatitis B virus dinucleoside phosphorothioate” (Drug Metab Dispos, 2012).

Usually half-life stands for the time in which the quantity being followed falls by half. Lower therefore signals fast loss. In the case of `CO[C@@H]1[C@H](OP(=O)(OC[C@H]2O[C@@H](n3cnc4c(N)ncnc43)C[C@@H]2O)SCOC(=O)OC(C)C)[C@@H](CO)O[C@H]1n1ccc(=O)[nH]c1=O` (some centres not stated) [INARIGIVIR SOPROXIL], the time for complete conversion in [1] is 180 min. For the same compound, the Drug metabolism entry (with Liver microsome [2]; in data set [3]; in the data set on Liver microsome [4]; in data set [5]) was “metabolite_detected” each time. Also, in data set [6], the half-life is greater than 3 h.

With `CO[C@@H]1[C@H](OP(=O)(S)OC[C@H]2O[C@@H](n3cnc4c(N)ncnc43)C[C@@H]2O)[C@@H](CO)O[C@H]1n1ccc(=O)[nH]c1=O` (some centres not stated) [INARIGIVIR], the Drug metabolism result in the data set on Liver [7], in the data set on Liver microsome [8], in the data set on Liver [9] and in the data set on Liver microsome [10] was “metabolite_detected” in each case. For the same compound, the Stability entry in data set [11] was “Stable”. The half-life in data set [6] was less than 0.25 h.
